Active and inactive are the calls of the source. The rule behind the calls is not given here.

For assay [1], the system named is Staphylococcus epidermidis. In words: Antimicrobial activity against methicillin-resistant Staphylococcus epidermidis GTC 18972 assessed as inhibition of bacterial biofilm after 18 hrs by broth microdilution method. The class given is functional. The procedure, abridged: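 Biofilm MBIC on tissue culture-treated polystyrene 96-well plates. Twofold dilutions, 0.2 to 100 μM final, with 2% DMSO final. Inoculum was an overnight culture diluted 1:100 (~5 × 10^6 cells/well) in 0.5× TSB plus 1% glucose, grown 18 h at 37°C. Wells washed, heat-fixed 60°C 60 min, stained with 0.06% crystal violet, OD600 read. MBIC is the lowest concentration giving ≥80% inhibition versus untreated; geometric mean of ≥3 experiments.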

The next assay has as its system Staphylococcus aureus. In words: Antimicrobial activity against Staphylococcus aureus ATCC 35556 assessed as inhibition of planktonic cell growth at 8 times MBIC. The class given is functional, organism-based.

Regarding `CCOc1cc(/C=C2\SC(=S)N(c3ccc(F)cc3)C2=O)ccc1O`, the MBIC in assay [1] is 21 µM. Moreover, the inhibition result with Staphylococcus aureus was “inactive”.

These data come from ChEMBL document CHEMBL1649230, “Aryl rhodanines specifically inhibit staphylococcal and enterococcal biofilm formation” (Antimicrob Agents Chemother, 2009).
